In ChEMBL document CHEMBL1147854, “Synthesis and biological properties of 4-(3H)-quinazolone derivatives” (2007):
Active and inactive are the calls of the source. The rule behind the calls is not given here.

Tests used:
Aspergillus niger [1] = assay: Antifungal activity against Aspergillus niger at 100 ug/ml by agar plate method; assay type: functional
Procedure, shortened: (§1)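 1 ml of test compound in DMSO (diluted to required level, filtered if turbid) mixed into 20–25 ml molten potato dextrose agar. After setting, plates were inoculated with fungal isolate and kept at 27 °C for seven days. Percent inhibition of fungal zone then recorded. Amphotericin control (7.5 mg/ml).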

Aspergillus flavus [2] = assay: Antifungal activity against Aspergillus flavus at 100 ug/ml by agar plate method; assay type: functional; procedure, shortened: as §1
Klebsiella pneumoniae = assay: Antibacterial activity against Klebsiella pneumoniae at 10 ug/ml after 24 hrs by disk diffusion method; assay type: functional; details: read-out: IZ
Procedure, shortened: (§2)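 Disk diffusion on filter-paper discs impregnated with DMSO solutions of test compound; filtered if turbid. Inhibition zones around dried discs measured after 24 h. Triplicate samples. Tetracycline control (20 mg/ml).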

Aspergillus flavus [3] = assay: Antifungal activity against Aspergillus flavus at 20 ug/ml by agar plate method; assay type: functional; procedure, shortened: as §1
Aspergillus niger [4] = assay: Antifungal activity against Aspergillus niger at 10 ug/ml by agar plate method; assay type: functional; procedure, shortened: as §1
Aspergillus flavus [5] = assay: Antifungal activity against Aspergillus flavus at 10 ug/ml by agar plate method; assay type: functional; procedure, shortened: as §1
Aspergillus flavus [6] = assay: Antifungal activity against Aspergillus flavus at 50 ug/ml by agar plate method; assay type: functional; procedure, shortened: as §1
MCF7 = assay: Cytotoxicity against human MCF7 cells by MTT assay; assay type: functional, cell-based
Procedure, shortened: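 MCF-7 cells were kept at 37 °C, 5% CO2 in MEM with 10% FBS, then moved for four days to phenol red-free DMEM with 10% charcoal-stripped serum before testing. Cells were seeded at 1 × 10^4/well and exposed to compounds for 24, 48 and 72 h. MTT was added for 5 h at 37 °C, followed by DMSO solubilisation. Doxorubicin standard.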

Pseudomonas aeruginosa = assay: Antibacterial activity against Pseudomonas aeruginosa at 10 ug/ml after 24 hrs by disk diffusion method; assay type: functional; details: read-out: IZ; procedure, shortened: as §2
Staphylococcus aureus = assay: Antibacterial activity against Staphylococcus aureus at 10 ug/ml after 24 hrs by disk diffusion method; assay type: functional; details: read-out: IZ; procedure, shortened: as §2
Aspergillus niger [7] = assay: Antifungal activity against Aspergillus niger at 20 ug/ml by agar plate method; assay type: functional; procedure, shortened: as §1
Aspergillus niger [8] = assay: Antifungal activity against Aspergillus niger at 50 ug/ml by agar plate method; assay type: functional; procedure, shortened: as §1

Structure (SMILES) | inhibition at 100 µg/mL (Aspergillus niger [1]) [%] | inhibition at 100 µg/mL (Aspergillus flavus [2]) [%] | zone of inhibition at 10 µg/mL (Klebsiella pneumoniae) [mm] | inhibition at 20 µg/mL (Aspergillus flavus [3]) [%] | inhibition at 10 µg/mL (Aspergillus niger [4]) [%] | inhibition at 10 µg/mL (Aspergillus flavus [5]) [%] | inhibition at 50 µg/mL (Aspergillus flavus [6]) [%] | Activity (MCF7) | zone of inhibition at 10 µg/mL (Pseudomonas aeruginosa) [mm] | zone of inhibition at 10 µg/mL (Staphylococcus aureus) [mm] | inhibition at 20 µg/mL (Aspergillus niger [7]) [%] | inhibition at 50 µg/mL (Aspergillus niger [8]) [%]
O=c1c2ccccc2nc(/C=C\c2ccccc2)n1Nc1nc(-c2ccccc2)nc2ccccc12 | 95 | 96.7 | 6 | 80 | 60 | 53.3 | 86.7 | Active | 10 | > 14 | 70 | 90
O=c1c2ccccc2nc(-c2ccccc2)n1Nc1nc(-c2ccccc2)nc2ccccc12 | 75 | 96.7 | > 14 | 83.3 | 30 | 76.7 | 93.3 | inactive | 10 | 6 | 40 | 60
O=C(NCc1nc2ccccc2c(=O)n1Nc1nc(-c2ccccc2)nc2ccccc12)c1ccccc1 | 90 | 86.7 | 10 | 66.6 | 50 | 60 | 76.7 | Active | 10 | 10 | 60 | 75
O=C1c2ccccc2C(=O)N1Cc1nc2ccccc2c(=O)n1Nc1nc(-c2ccccc2)nc2ccccc12 | 85 | 96.7 | > 14 | 86.7 | 25 | 83.3 | 86.7 | inactive | > 14 | 6 | 70 | 75
